Experimental data from ChEMBL document CHEMBL5104102, “Discovery of FtsZ inhibitors by virtual screening as antibacterial agents and study of the inhibition mechanism” (RSC Med Chem, 2022).
In brackets after ≈: the same amount, converted by molar mass.

Key:
Bacillus subtilis = assay: Antibacterial activity against Bacillus subtilis 168 assessed as inhibition of bacterial growth incubated for 18 hrs by CLSI protocol based two-fold serial dilution assay; assay type: functional
Method in brief: (§1)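 B. subtilis 168 or E. coli ATCC 25922 was grown in MHB and tested by CLSI-based broth microdilution. An overnight culture (37 °C, 250 rpm) was diluted tenfold, grown 2 h, and set to 5 × 10^6 CFU mL−1 by A600. Cells were added to two-fold serial compound dilutions (1% DMSO) and incubated 18 h at 37 °C. Read-out was A600, in duplicate. MIC was the lowest concentration giving A600 < 0.1.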

Escherichia coli = assay: Antibacterial activity against Escherichia coli 25922 assessed as inhibition of bacterial growth incubated for 18 hrs by CLSI protocol based two fold serial dilution method; assay type: functional; method in brief: as §1
Staphylococcus aureus [1] = assay: Antibacterial activity against Staphylococcus aureus 29213 assessed as inhibition of bacterial growth incubated for 18 hrs by CLSI protocol based two fold serial dilution method; assay type: functional
Method in brief: as §1, with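 “S. aureus” for “B. subtilis 168 or E. coli”, “29213” for “25922”, “CAMHB” for “MHB”, “mL−1.” for “mL−1 by A600.”, “with” for “giving”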

Staphylococcus aureus [2] = assay: Antibacterial activity against methicillin-resistant Staphylococcus aureus ATCC 43300 assessed as inhibition of bacterial growth incubated for 18 hrs by CLSI protocol based two fold serial dilution method; assay type: functional
Method in brief: (§2)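 CAMHB culture grown overnight at 37 °C with shaking at 250 rpm, diluted 10-fold, and grown 2 h. Inoculum set to 5 × 10^6 CFU mL−1 by A600. Compounds in DMSO were serially diluted two-fold, with 1% DMSO per well. Read at A600 after 18 h at 37 °C. MIC is the lowest concentration giving A600 < 0.1. Run in duplicate.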

Staphylococcus aureus [3] = assay: Antibacterial activity against methicillin-resistant Staphylococcus aureus ATCC 33592 assessed as inhibition of bacterial growth incubated for 18 hrs by CLSI protocol based two fold serial dilution method; assay type: functional; method in brief: as §2
Staphylococcus aureus [4] = assay: Synergistic antibacterial activity against methicillin-resistant Staphylococcus aureus BAA 41 assessed as FICI incubated for 18 hrs in presence of PC190723 by checkerboard assay; assay type: functional
Method in brief: (§3)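 Checkerboard against MRSA BAA 41. Compound two-fold serially diluted across the plate and methicillin down it. Inoculum 5 × 10^5 CFU mL−1, with untreated-cell columns. Incubated at 37 °C for 16–24 h and growth read as A600. FICI computed from the combined MICs, and <0.5 taken as synergy.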

Staphylococcus aureus [5] = assay: Synergistic antibacterial activity against methicillin-resistant Staphylococcus aureus BAA 41 assessed as inhibition of bacterial growth incubated for 18 hrs in presence of PC190723 by checkerboard assay; assay type: functional
Staphylococcus aureus [6] = assay: Synergistic antibacterial activity against methicillin-resistant Staphylococcus aureus BAA 41 assessed as FICI incubated for 18 hrs in presence of S2727 by checkerboard assay; assay type: functional; method in brief: as §3
Staphylococcus aureus [7] = assay: microbe, parasite or virus in culture; conditions: BAA 41, 18 h
Staphylococcus aureus [8] = assay: Antibacterial activity against methicillin-resistant Staphylococcus aureus BAA 44 assessed as inhibition of bacterial growth incubated for 18 hrs by CLSI protocol based two fold serial dilution method; assay type: functional; method in brief: as §2
Staphylococcus aureus [9] = assay: Antibacterial activity against methicillin-resistant Staphylococcus aureus BAA 41 assessed as inhibition of bacterial growth incubated for 18 hrs by CLSI protocol based two fold serial dilution method; assay type: functional; method in brief: as §2
Staphylococcus aureus [10] = assay: Antibacterial activity against methicillin-resistant Staphylococcus aureus BAA 1720 assessed as inhibition of bacterial growth incubated for 18 hrs by CLSI protocol based two fold serial dilution method; assay type: functional; method in brief: as §2
Staphylococcus aureus [11] = assay: Antibacterial activity against methicillin-resistant Staphylococcus aureus ATCC 33591 assessed as inhibition of bacterial growth incubated for 18 hrs by CLSI protocol based two fold serial dilution method; assay type: functional; method in brief: as §2
Staphylococcus aureus [12] = assay: microbe, parasite or virus in culture; conditions: BAA 41, 18 h; remark: listed apart in the source
Staphylococcus aureus [13] = assay: Synergistic antibacterial activity against methicillin-resistant Staphylococcus aureus BAA 41 assessed as FICI incubated for 18 hrs in presence of S2163 by checkerboard assay; assay type: functional; method in brief: as §3

Row | MIC (Bacillus subtilis) [µg/mL] | MIC (Escherichia coli) [µg/mL] | MIC (Staphylococcus aureus [1]) [µg/mL] | SMILES | other results
1 | > 128 | > 128 | > 128 | COc1ccc(-c2cc3c(C)nc(N)nc3n([C@H]3CC[C@H](OCCO)CC3)c2=O)cn1 [PF-04691502] | –
2 | > 128 | > 128 | > 128 | CC1(C)CC(=O)c2c(C(F)(F)F)nn(-c3ccc(C(N)=O)c(N[C@H]4CC[C@H](OC(=O)CN)CC4)c3)c2C1 [SNX 5422] | –
3 | – | – | – | COc1cccc(OC)c1C(=O)N[C@@H]1C(=O)N2[C@@H]1SC(C)(C)[C@@H]2C(=O)O [METHICILLIN] | MIC (Staphylococcus aureus [2]): 256 µg/mL (≈ 673 µM); MIC (Staphylococcus aureus [3]): 256 µg/mL (≈ 673 µM); fractional inhibitory concentration index (FICI) (Staphylococcus aureus [4]): 0.52; MIC (Staphylococcus aureus [5]): 4 µg/mL; fractional inhibitory concentration index (FICI) (Staphylococcus aureus [6]): 0.5; MIC (Staphylococcus aureus [7]): 4 µg/mL (≈ 10.5 µM); MIC (Staphylococcus aureus [8]): 512 µg/mL (≈ 1350 µM); MIC (Staphylococcus aureus [9]): 1020 µg/mL (≈ 2690 µM); MIC (Staphylococcus aureus [10]): 256 µg/mL (≈ 673 µM); MIC (Staphylococcus aureus [11]): 512 µg/mL (≈ 1350 µM); MIC (Staphylococcus aureus [12]): 1 µg/mL (≈ 2.63 µM); fractional inhibitory concentration index (FICI) (Staphylococcus aureus [13]): >1
4 | > 128 | > 128 | > 128 | COCCOc1ccc2c(c1)ncn2-c1ccc2cccc(N3CCC(N)CC3)c2n1 | –
5 | > 128 | > 128 | > 128 | Cc1cnc(-c2cc(N3CCN(C(=O)CCS(C)(=O)=O)CC3)ncc2Cl)c(C)c1 | –
